Experimental data: ChEMBL document CHEMBL1124531, “Intercalating agents with covalent bond forming capability. A novel type of potential anticancer agents. 2. Derivatives of chrysophanol and emodin” (1989)

Tests used:
HL-60 = test: Inhibitory activity against human acute promyelocytic leukemia cells(HL-60) cell growth on 72 hr of exposure of the compound.; format: functional; conditions: HL-60, 72 h, read-out: ID50 (the source's name)
L1210 = test: Inhibitory activity against murine L1210 leukemic cell growth; format: functional; conditions: Mus musculus, read-out: ID50 (the source's name)
Nucleic Acid [1] = test: Ratio for human acute promyelocytic leukemia cells(HL-60) cell growth inhibition and [3H]TdR incorporation into DNA in HL-60 cells; format: functional, cell-based
Nucleic Acid [2] = test: Inhibitory activity against [3H]TdR incorporation into DNA in HL-60 cells during the initial 30-min period.; format: functional, cell-based; conditions: Homo sapiens
Procedure, shortened: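 HL-60 cells (2.5 × 10^6/mL) preincubated 15 min with compound at four to six concentrations in 0.2% DMSO, then pulsed with [3H-methyl]TdR (1 μCi, 0.15 nmol/mL) for 30 min; radioactivity in isolated DNA fraction counted; compound-free DMSO control as reference.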

| SMILES | IC50 (HL-60) [µM] | IC50 (L1210) [µM] | Ratio (Nucleic Acid [1]) | ID50 (Nucleic Acid [2]) [µM] |
| --- | --- | --- | --- | --- |
| CCCCNCc1cc(O)c2c(c1)C(=O)c1cccc(O)c1C2=O | 4.1 | 4.6 | 6.1 | 25 |
| COc1cc(O)c2c(c1)C(=O)c1cc(C(Br)Br)cc(O)c1C2=O | 0.19 | 0.001 | 579 | 110 |
| COc1cc(OC)c2c(c1)C(=O)c1cc(CBr)cc(OC)c1C2=O | 84 | 0.68 | 0.14 | 12 |
| O=C1c2cccc(O)c2C(=O)c2c(O)cc(CN3CCCC3)cc21 | 2.1 | 1.6 | 4.8 | 10 |
| CCN(CC)Cc1cc(O)c2c(c1)C(=O)c1cc(OC)cc(O)c1C2=O | 3.4 | 1.2 | 10.3 | 35 |
| COc1cc(OC)c2c(c1)C(=O)c1cc(CN(CCCl)CCCl)cc(OC)c1C2=O | 2 | 2.7 | 4.5 | 8.9 |
| CNC(=O)OCCN(CCOC(=O)NC)Cc1cc(OC)c2c(c1)C(=O)c1cccc(O)c1C2=O | 12 | 89 | 1 | 12 |
| CCN(CC)Cc1cc(OC)c2c(c1)C(=O)c1cc(OC)cc(O)c1C2=O | 6.7 | 6.9 | 26.9 | 180 |
| CCNCc1cc(O)c2c(c1)C(=O)c1cc(OC)cc(O)c1C2=O | 2.1 | 0.72 | 6.2 | 13 |
| COc1cc(CBr)cc2c1C(=O)c1c(O)cccc1C2=O | 7.1 | 8.8 | 1.7 | 12 |
| COc1cc(O)c2c(c1)C(=O)c1cc(CN(CCO)CCO)cc(OC)c1C2=O | > 500 | 8.8 | 0.02 | 9.6 |
| CCN(CC)Cc1cc(OC)c2c(c1)C(=O)c1cccc(O)c1C2=O | 5.2 | 12 | 2.7 | 14 |
| COc1cc(O)c2c(c1)C(=O)c1cc(CBr)cc(OC)c1C2=O | 1.7 | 0.068 | 41 | 70 |
| O=C1c2cccc(O)c2C(=O)c2c(O)cc(CBr)cc21 | 7.1 | 8.6 | 2.3 | 16 |
| COc1cc(O)c2c(c1)C(=O)c1cc(CNCCCl)cc(O)c1C2=O | 9.2 | 18 | 23.9 | 220 |
| O=C1c2cccc(O)c2C(=O)c2c(O)cc(CNCCCl)cc21 | 7.5 | 7.1 | 5.2 | 39 |
| COc1cccc2c1C(=O)c1c(OC)cc(C(Br)Br)cc1C2=O | 2.1 | 0.89 | 4.3 | 9 |
| COc1cccc2c1C(=O)c1c(OC)cc(CBr)cc1C2=O | 4.4 | 9.2 | 2.5 | 11 |
| COc1cc(O)c2c(c1)C(=O)c1cc(CBr)cc(O)c1C2=O | 25 | 59 | 13.6 | 340 |
| COc1cccc2c1C(=O)c1c(OC)cc(CN(CCCl)CCCl)cc1C2=O | 1.8 | 13 | 7.8 | 14 |
| O=C1c2cccc(O)c2C(=O)c2c(O)cc(Cn3ccnc3)cc21 | 4.8 | 7.4 | 9 | 43 |
| CC(C)NC(=O)OCCN(CCOC(=O)NC(C)C)Cc1cc(O)c2c(c1)C(=O)c1cccc(O)c1C2=O | 27 | 27 | 0.63 | 17 |
| COc1cccc2c1C(=O)c1c(OC)cc(CNCCCl)cc1C2=O | 86 | 26 | 0.22 | 19 |
| O=C1c2cccc(O)c2C(=O)c2c(O)cc(C(Br)Br)cc21 | 2.5 | 0.44 | 15.6 | 39 |
| COc1cc(OC)c2c(c1)C(=O)c1cc(C(Br)Br)cc(OC)c1C2=O | 6 | 41 | 9.7 | 58 |
| COc1cccc2c1C(=O)c1c(OC)cc(C)cc1C2=O | – | 28 | 1.9 | 19 |
| COc1cc(O)c2c(c1)C(=O)c1cc(CN(CCO)CCO)cc(O)c1C2=O | 6.6 | 14 | 5.2 | 45 |
| COc1cc(O)c2c(c1)C(=O)c1cc(CN(CCCl)CCCl)cc(O)c1C2=O | 0.61 | – | 19.7 | 12 |

| SMILES | IC50 (HL-60) [µM] | IC50 (L1210) [µM] | Ratio (Nucleic Acid [1]) | ID50 (Nucleic Acid [2]) [µM] |
| --- | --- | --- | --- | --- |
| COc1cccc2c1C(=O)c1c(OC)cc(CN(CCO)CCO)cc1C2=O | 490 | > 50 | 0.03 | 14 |
| COc1cc(O)c2c(c1)C(=O)c1cc(C(Br)Br)cc(OC)c1C2=O | 0.097 | 0.001 | 237 | 23 |
| COc1cc(OC)c2c(c1)C(=O)c1cc(C)cc(OC)c1C2=O | 49 | 100 | 0.43 | 21 |
| CCNCc1cc(O)c2c(c1)C(=O)c1cccc(O)c1C2=O | 8.7 | 0.77 | 2.1 | 18 |
| CCNCc1cc(OC)c2c(c1)C(=O)c1cccc(OC)c1C2=O | 48 | 1.2 | 0.6 | 29 |
| COc1cc(OC)c2c(c1)C(=O)c1cc(CN(CCO)CCO)cc(OC)c1C2=O | 100 | > 27 | 0.17 | 17 |
| O=C1c2cccc(O)c2C(=O)c2c(O)cc(CN(CCO)CCO)cc21 | 3.3 | 5.9 | 4.2 | 14 |
| NCc1cc(O)c2c(c1)C(=O)c1cccc(O)c1C2=O | 11 | 8.5 | 2.3 | 25 |
| COc1cc(O)c2c(c1)C(=O)c1cc(CNCCO)cc(O)c1C2=O | 1.6 | 0.5 | 7.5 | 12 |
| COc1cc(CN(CCCl)CCCl)cc2c1C(=O)c1c(O)cccc1C2=O | 0.39 | – | 38.5 | 15 |
| COc1cc(O)c2c(c1)C(=O)c1cc(CN(CCCl)CCCl)cc(OC)c1C2=O | 0.52 | 3.3 | 10.4 | 5.4 |
| CNC(=O)OCCN(CCOC(=O)NC)Cc1cc(OC)c2c(c1)C(=O)c1cccc(OC)c1C2=O | 9.5 | 72 | 0.99 | 9.4 |
| COc1cc(CN(CCO)CCO)cc2c1C(=O)c1c(O)cccc1C2=O | 21 | > 24 | 4.2 | 89 |
| COc1cc(C(Br)Br)cc2c1C(=O)c1c(O)cccc1C2=O | 0.06 | 4.2e-05 | 217 | 13 |
| O=C1c2cccc(O)c2C(=O)c2c(O)cc(CNCCCO)cc21 | 3.2 | 0.67 | 5 | 16 |
| CCN(CC)Cc1cc(OC)c2c(c1)C(=O)c1cccc(OC)c1C2=O | 30 | 130 | 6.3 | 19 |
| CCN(CC)Cc1cc(O)c2c(c1)C(=O)c1cccc(O)c1C2=O | 1.8 | 2.8 | 7.8 | 14 |
| COc1cccc2c1C(=O)c1c(OC)cc(CNCCO)cc1C2=O | 55 | 140 | 0.84 | 46 |
| O=C1c2cccc(O)c2C(=O)c2c(O)cc(CNCCO)cc21 | – | 0.16 | 17.4 | 15 |
| O=C1c2cccc(O)c2C(=O)c2c(O)cc(CN(CCCl)CCCl)cc21 | 0.18 | – | 383 | 69 |
| CN(C)Cc1cc(O)c2c(c1)C(=O)c1cccc(O)c1C2=O | 2.7 | 2.2 | 3.3 | 9.3 |
| CCNCc1cc(OC)c2c(c1)C(=O)c1cc(OC)cc(OC)c1C2=O | 17 | 9.8 | 0.76 | 13 |
| COc1cc(OC)c2c(c1)C(=O)c1cc(CNCCO)cc(OC)c1C2=O | 110 | 17 | 0.24 | 26 |
| COc1cc(OC)c2c(c1)C(=O)c1cc(CNCCCl)cc(OC)c1C2=O | 5.8 | 32 | 3.1 | 18 |
| CNC(=O)OCCN(CCOC(=O)NC)Cc1cc(O)c2c(c1)C(=O)c1cccc(O)c1C2=O | 210 | > 18 | 0.13 | 28 |
| CCN(CC)Cc1cc(OC)c2c(c1)C(=O)c1cc(OC)cc(OC)c1C2=O | 7.9 | 6.9 | 0.53 | 4.2 |
| O=C1c2cccc(O)c2C(=O)c2c(O)cc(CN3CCCCC3)cc21 | 2.8 | 4 | 22.5 | 63 |
